Results as given in ChEMBL document CHEMBL4673340 (J Med Chem, 2020).
pEC50, pIC50: −log10 of the molar value. The source made the active and inactive calls. No cut-off for these calls is given here.

Experiments:
Cytochrome P450 2C8 = Cytochrome P450 2C8 (Homo sapiens, UniProt P10632); experiment: Inhibition of CYP2C8 (unknown origin); type: ADME
NCI-H209 [1] = experiment: Potentiation of TMZ-induced antitumor activity against human NCI-H209 cells xenografted in BALB/c nude mouse assessed as PR rate at […], po BID for 28 days and co-treated with 50 mg/kg, po QD TMZ for 5 consecutive days at start of study and again 14 days later; type: functional; conditions: time 28 day
[2] = AUC ( 0 to infinity) in Sprague-Dawley rat at 5 mg/kg, po by LC-MS/MS analysis; conditions: in vivo
[3] = Tmax in ICR mouse at 10 mg/kg, po by LC-MS/MS analysis; type: ADME, organism-based; conditions: in vivo
How it was run: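 Three ICR mice per arm. iv dose 1 mg/kg in 5% DMA in water; oral dose 10 mg/kg in 0.5% MC. Plasma was processed by protein precipitation, diluted with water and quantified by LC-MS/MS (C18 column, acetonitrile/0.1% formic acid gradient). Values are means of three animals.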

[4] = target: Solute carrier family 22 member 2, OCT2 (Homo sapiens) (UniProt O15244); experiment: Inhibition of OCT2 (unknown origin) up to 50 uM; conditions: dose microM <=50
[5] = Cmax in ICR mouse at 10 mg/kg, po by LC-MS/MS analysis; type: ADME, organism-based; set-up: route oral, dose 10 mg/kg; conditions: in vivo
How it was run: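 Male/female unspecified ICR mice, n=3 per route. Intravenous 1 mg/kg in 5% DMA in water; oral 10 mg/kg in 0.5% MC. Plasma is processed by protein precipitation and analysed by LC–MS/MS using an acetonitrile/0.1% formic acid gradient. Values are means of the three animals.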

[6] = Half life in Beagle dog at 2 mg/kg, po by LC-MS/MS analysis; type: ADME, organism-based, Canis lupus familiaris; conditions: in vivo
How it was run: (§1)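 Three Beagle dogs; iv dose 1 mg/kg in 25% DMA in water; oral dose 2 mg/kg in 0.5% CMC-Na. Plasma drug concentrations are measured by LC–MS/MS. Values are the mean of three dogs.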

[7] = Ratio of drug level in brain to plasma of C57BL/6 mouse brain at 10 mg/kg, po after 1 hrs; type: ADME, organism-based
How it was run: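 C57BL/6 mice were given 10 mg/kg po in 0.5% MC and sampled at 1, 2 and 4 h. Brain was homogenized in 3 volumes of saline, and brain and plasma were protein-precipitated with acetonitrile, then measured by LC-MS/MS. Brain (ng/g) was expressed as a percentage of plasma (ng/mL). Values are means of three mice.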

NCI-H209 [8] = experiment: Potentiation of TMZ-induced antitumor activity against human NCI-H209 cells xenografted in BALB/c nude mouse assessed as inhibition of tumor growth at […], po BID for 28 days and co-treated with 50 mg/kg, po QD TMZ for 5 consecutive days at start of study and again 14 days later; type: functional, organism-based; conditions: time 28.0 day
[9] = Half life in Beagle dog at 1 mg/kg, iv by LC-MS/MS analysis; type: ADME, organism-based, Canis lupus familiaris; conditions: in vivo; how it was run: as §1
[10] = target: Organic anion transporter 3 (Homo sapiens, UniProt Q8TCC7); experiment: Inhibition of OAT3 (unknown origin)
Cytochrome P450 3A4 = Cytochrome P450 3A4 (Homo sapiens, UniProt P08684); experiment: Inhibition of CYP3A4 (unknown origin); type: ADME
[11] = Tmax in Beagle dog at 2 mg/kg, po by LC-MS/MS analysis; type: ADME, organism-based, Canis lupus familiaris; conditions: in vivo
How it was run: (§2)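 Beagle dogs, three per group. iv 1 mg/kg in 25% DMA in water; oral 2 mg/kg. Values are means of three dogs.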

[12] = Drug level in C57BL/6 mouse brain at 10 mg/kg, po after 4 hrs; type: ADME, organism-based; conditions: read-out: Drug uptake
How it was run: (§3)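 C57BL/6 mice (n=3) dosed orally at 10 mg/kg in 0.5% MC. Plasma and brain are sampled at 1, 2 and 4 h. Brain is homogenized in 3 volumes of saline, then acetonitrile protein precipitation; plasma is likewise precipitated. Both are analysed by LC–MS/MS and reported as means.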

[13] = Drug level in C57BL/6 mouse plasma at 10 mg/kg, po after 1 hrs; type: ADME, organism-based; how it was run: as §3
[14] = Clearance in human liver microsomes; type: ADME, Microsome
[15] = Half life in Sprague-Dawley rat at 2 mg/kg, iv by LC-MS/MS analysis; type: ADME, organism-based; conditions: in vivo
How it was run: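 Sprague-Dawley rats (n=3) get 2 mg/kg iv formulated in 38% DMA in water. Plasma is protein-precipitated and quantified by LC–MS/MS (C18, acetonitrile/0.1% formic acid gradient). Parameters are means of the three rats.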

[16] = Inhibition of PARylation in PBMC in patient with ovarian cancer at >= 10 mg BID during phase I study; type: functional, Homo sapiens; conditions: dose mg >=10
[17] = Clearance in rat liver microsomes; type: ADME, Microsome
[18] = Unbound fraction in dog plasma; type: ADME, cell-free, Canis lupus familiaris
[19] = Drug level in C57BL/6 mouse plasma at 10 mg/kg, po after 4 hrs; type: ADME, organism-based; how it was run: as §3
HCC1395 = experiment: Antiproliferation activity against human HCC1395 cells expressing BRCA1 mutant incubated for 7 days by CellTiter-Glo luminescent cell viability assay; type: functional, cell-based; conditions: HCC1395, 168 h
How it was run: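 Seeding density is set per line for log growth over 7 days. Cells attach 16 h, then are treated in duplicate with a 10-point dilution series for 7 days. CellTiter-Glo luminescence (ATP) is read, and viability is expressed relative to mock-treated control. EC50 is the mean of three independent experiments run in triplicate.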

NCI-H209 [20] = experiment: Antitumor activity against human NCI-H209 cells xenografted in BALB/c nude mouse assessed as inhibition of tumor growth at […], po BID for 28 days; conditions: time 28.0 day
[21] = Unbound fraction in rat plasma; type: ADME, cell-free
[22] = Volume of distribution at steady state in Beagle dog at 1 mg/kg, iv by LC-MS/MS analysis; type: ADME, organism-based, Canis lupus familiaris; conditions: in vivo, read-out: Vdss; how it was run: as §2
Cytochrome P450 1A2 = Cytochrome P450 1A2 (Homo sapiens, UniProt P05177); experiment: Inhibition of CYP1A2 (unknown origin); type: ADME
[23] = Drug level in C57BL/6 mouse plasma at 10 mg/kg, po after 2 hrs; type: ADME, organism-based; how it was run: as §3
[24] = Clearance in dog liver microsomes; type: ADME, Canis lupus familiaris, Microsome; conditions: read-out: CLH
[25] = target: Poly [ADP-ribose] polymerase 2 (Homo sapiens, UniProt Q9UGN5); experiment: Inhibition of PARP-2 (unknown origin) pre-incubated for 30 mins before addition of activated DNA and NAD by chemiluminescent assay
[26] = Unbound fraction in human plasma; type: ADME, cell-free
MDA-MB-436 = experiment: Antitumor activity against human MDA-MB-436 cells xenografted in BALB/c nude mouse assessed as inhibition of tumor growth at 1.6 to […], po BID for 28 days followed by treatment was interruption and monitored for additional 2 months; type: functional, organism-based; conditions: dose lower […], dose upper […], time 28.0 day
[27] = Oral bioavailability in Sprague-Dawley rat at 5 mg/kg by LC-MS/MS analysis; type: ADME, organism-based; conditions: in vivo
How it was run: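 Pharmacokinetics in Sprague-Dawley rats, three per group. iv 2 mg/kg in 38% DMA in water; po 5 mg/kg. Plasma was protein-precipitated, diluted with water and analysed by LC-MS/MS using an acetonitrile/0.1% formic acid gradient. Values are means of three rats.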

Organic anion transporter 3, sequence (Q8TCC7 whole entry): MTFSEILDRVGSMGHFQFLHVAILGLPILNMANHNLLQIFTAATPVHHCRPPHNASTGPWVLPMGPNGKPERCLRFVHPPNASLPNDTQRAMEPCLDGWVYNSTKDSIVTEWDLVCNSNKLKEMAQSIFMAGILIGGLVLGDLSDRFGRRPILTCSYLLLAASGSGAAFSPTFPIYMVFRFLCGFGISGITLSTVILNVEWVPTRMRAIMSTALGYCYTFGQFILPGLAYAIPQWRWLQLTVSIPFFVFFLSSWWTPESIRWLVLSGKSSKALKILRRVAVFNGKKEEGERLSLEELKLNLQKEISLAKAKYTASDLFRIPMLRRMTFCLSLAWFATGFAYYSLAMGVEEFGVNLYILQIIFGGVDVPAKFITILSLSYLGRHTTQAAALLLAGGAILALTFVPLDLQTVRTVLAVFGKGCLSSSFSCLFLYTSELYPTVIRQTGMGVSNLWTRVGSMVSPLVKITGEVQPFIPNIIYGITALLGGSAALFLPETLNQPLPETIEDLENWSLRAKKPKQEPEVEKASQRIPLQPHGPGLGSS
Cytochrome P450 3A4, sequence (P08684 whole entry): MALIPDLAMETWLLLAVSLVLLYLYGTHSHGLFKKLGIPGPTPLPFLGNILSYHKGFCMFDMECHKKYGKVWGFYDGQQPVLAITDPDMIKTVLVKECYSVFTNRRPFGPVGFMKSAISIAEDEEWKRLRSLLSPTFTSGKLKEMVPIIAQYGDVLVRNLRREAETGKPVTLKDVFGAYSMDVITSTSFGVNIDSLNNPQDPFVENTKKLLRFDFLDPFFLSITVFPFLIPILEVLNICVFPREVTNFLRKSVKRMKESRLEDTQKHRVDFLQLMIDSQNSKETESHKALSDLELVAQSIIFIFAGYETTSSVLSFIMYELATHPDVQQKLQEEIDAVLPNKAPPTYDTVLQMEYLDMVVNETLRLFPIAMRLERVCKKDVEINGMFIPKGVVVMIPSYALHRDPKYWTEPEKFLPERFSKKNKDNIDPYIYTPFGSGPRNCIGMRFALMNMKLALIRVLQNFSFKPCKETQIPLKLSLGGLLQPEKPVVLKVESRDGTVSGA
Cytochrome P450 1A2, sequence (P05177 whole entry): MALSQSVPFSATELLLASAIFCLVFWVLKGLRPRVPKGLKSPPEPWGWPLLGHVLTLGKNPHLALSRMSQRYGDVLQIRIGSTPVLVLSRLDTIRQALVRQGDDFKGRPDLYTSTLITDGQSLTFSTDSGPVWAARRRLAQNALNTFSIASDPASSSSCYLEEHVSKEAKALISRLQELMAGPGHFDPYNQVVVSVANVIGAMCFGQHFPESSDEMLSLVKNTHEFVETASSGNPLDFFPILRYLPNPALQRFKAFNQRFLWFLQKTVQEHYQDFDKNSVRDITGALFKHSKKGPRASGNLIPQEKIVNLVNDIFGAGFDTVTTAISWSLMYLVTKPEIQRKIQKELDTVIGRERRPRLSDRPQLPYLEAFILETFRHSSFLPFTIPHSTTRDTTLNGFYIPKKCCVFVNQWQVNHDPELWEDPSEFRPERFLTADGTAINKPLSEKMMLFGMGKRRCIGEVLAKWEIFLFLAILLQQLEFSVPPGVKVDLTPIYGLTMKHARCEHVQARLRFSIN
Poly [ADP-ribose] polymerase 2, sequence (Q9UGN5 whole entry): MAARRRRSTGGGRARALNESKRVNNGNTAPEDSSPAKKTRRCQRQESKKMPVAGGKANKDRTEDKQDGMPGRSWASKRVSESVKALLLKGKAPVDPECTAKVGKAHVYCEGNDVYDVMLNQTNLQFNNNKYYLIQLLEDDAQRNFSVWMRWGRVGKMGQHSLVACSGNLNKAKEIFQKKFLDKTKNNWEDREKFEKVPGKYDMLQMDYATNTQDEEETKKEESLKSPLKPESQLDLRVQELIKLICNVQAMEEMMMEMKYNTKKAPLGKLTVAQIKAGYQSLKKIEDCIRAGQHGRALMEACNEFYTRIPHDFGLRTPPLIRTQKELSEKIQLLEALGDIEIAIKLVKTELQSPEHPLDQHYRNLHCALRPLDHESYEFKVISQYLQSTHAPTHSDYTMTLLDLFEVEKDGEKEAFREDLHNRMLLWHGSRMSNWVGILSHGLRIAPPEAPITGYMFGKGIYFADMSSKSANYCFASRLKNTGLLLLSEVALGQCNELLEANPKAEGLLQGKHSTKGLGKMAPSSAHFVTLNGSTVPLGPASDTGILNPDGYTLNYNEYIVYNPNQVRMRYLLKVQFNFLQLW
Solute carrier family 22 member 2, OCT2 (Homo sapiens), sequence (O15244 whole entry, looked up): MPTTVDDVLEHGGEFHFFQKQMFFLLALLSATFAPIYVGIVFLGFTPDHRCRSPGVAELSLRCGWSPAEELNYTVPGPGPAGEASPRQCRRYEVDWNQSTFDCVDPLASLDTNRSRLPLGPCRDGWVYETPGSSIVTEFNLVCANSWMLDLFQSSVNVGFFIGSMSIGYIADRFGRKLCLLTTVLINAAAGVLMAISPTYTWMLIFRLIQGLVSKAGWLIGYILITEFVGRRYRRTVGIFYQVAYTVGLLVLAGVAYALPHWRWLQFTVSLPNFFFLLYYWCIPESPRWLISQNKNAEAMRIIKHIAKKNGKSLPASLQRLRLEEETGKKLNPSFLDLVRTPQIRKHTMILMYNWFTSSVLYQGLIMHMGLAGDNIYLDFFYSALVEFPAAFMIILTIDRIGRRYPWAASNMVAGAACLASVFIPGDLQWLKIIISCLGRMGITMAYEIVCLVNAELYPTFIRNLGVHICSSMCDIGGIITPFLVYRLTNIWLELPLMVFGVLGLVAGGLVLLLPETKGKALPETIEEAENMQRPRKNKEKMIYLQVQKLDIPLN
Cytochrome P450 2C8, sequence (P10632 whole entry): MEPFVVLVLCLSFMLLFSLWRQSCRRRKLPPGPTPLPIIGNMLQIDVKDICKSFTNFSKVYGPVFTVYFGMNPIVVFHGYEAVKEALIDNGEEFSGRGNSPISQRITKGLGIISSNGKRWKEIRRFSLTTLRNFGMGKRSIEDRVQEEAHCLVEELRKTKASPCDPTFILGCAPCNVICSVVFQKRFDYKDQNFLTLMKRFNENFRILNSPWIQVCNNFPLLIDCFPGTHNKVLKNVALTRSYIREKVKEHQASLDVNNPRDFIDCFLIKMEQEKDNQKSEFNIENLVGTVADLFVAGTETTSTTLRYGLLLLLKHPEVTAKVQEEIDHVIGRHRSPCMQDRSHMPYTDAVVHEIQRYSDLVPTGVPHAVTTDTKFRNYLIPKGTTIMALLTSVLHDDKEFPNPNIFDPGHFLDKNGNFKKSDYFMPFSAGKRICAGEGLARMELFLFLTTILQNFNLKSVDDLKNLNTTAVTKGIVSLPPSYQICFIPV

With `C[C@]12CCCN1CC1=NNC(=O)c3cc(F)cc4[nH]c2c1c34` [PAMIPARIB] as the molecule, how does the pIC50 (Cytochrome P450 2C8) read?
The pIC50 was < 5.00.

What about the Activity (NCI-H209 [1]) of the same molecule?
The Activity was 50%.

What about the AUC(0-inf) [2] of the same molecule?
Its AUC(0-inf) is 3470 ng·h/mL.

What about the Tmax [3] of the same molecule?
Its Tmax is 0.583 h.

What about the inhibition [4] of the same molecule?
The inhibition was “inactive”.

And the Cmax [5]?
Its Cmax is 2710 ng/mL.

And the half-life [6]?
The half-life was 3.62 h.

What about the BPR [7] of the same molecule?
The BPR was 17.4%.

What about the TGI (NCI-H209 [8]) of the same molecule?
Its TGI is “Active”.

What about the half-life [9] of the same molecule?
The half-life was 2.07 h.

What about the pIC50 [10] of the same molecule?
Its pIC50 is 4.62.

What about the pIC50 (Cytochrome P450 3A4) of the same molecule?
Its pIC50 is < 5.00.

And the Tmax [11]?
The Tmax was 0.417 h.

And the concentration at 4 h [12]?
The concentration at 4 h was 135 ng/g.

What about the concentration at 1 h [13] of the same molecule?
The concentration at 1 h was 3530 ng/mL.

What about the microsomal CLint [14] of the same molecule?
Its microsomal CLint is 7.9 µL/min/mg.

And the half-life [15]?
The half-life was 5.3 h.

And the “inhibition (INH)” value [16]?
The value was >80%.

What about the microsomal CLint [17] of the same molecule?
Its microsomal CLint is 7.2 µL/min/mg.

What about the fraction unbound [18] of the same molecule?
Its fraction unbound is 0.21.

And the concentration at 4 h [19]?
Its concentration at 4 h is 707 ng/mL.

And the pEC50 (HCC1395)?
The pEC50 was 7.37.

And the TGI (NCI-H209 [20])?
The TGI was “inactive”.

And the fraction unbound [21]?
The fraction unbound was 0.151.

What about the Vd [22] of the same molecule?
The Vd was 2.09 L/kg.

What about the pIC50 (Cytochrome P450 1A2) of the same molecule?
Its pIC50 is < 5.00.

And the concentration at 2 h [23]?
The concentration at 2 h was 1330 ng/mL.

What about the microsomal CLint [24] of the same molecule?
Its microsomal CLint is 9.5 µL/min/mg.

And the pIC50 [25]?
The pIC50 was 9.05.

What about the fraction unbound [26] of the same molecule?
Its fraction unbound is 0.043.

What about the TGI (MDA-MB-436) of the same molecule?
The TGI was “Dose-dependent effect”.

What about the bioavailability [27] of the same molecule?
The bioavailability was 93.7%.
